The subject of experiment [1] is IPEC-J2. The experiment is described as follows: Induction of claudin-4 protein expression in porcine IPEC-J2 cells at 20 uM after 6 days by Western blot analysis. The class given is functional, cell-based. To be noted: Sus scrofa domesticus, time 6.0 day. An outline of the steps: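 Inserts were treated apically with 20 μM from day 7, with medium renewed at day 10. At day 13 cells were lysed and protein equalized by BCA, then run on SDS–PAGE and transferred to nitrocellulose. Blots were probed with mouse anti-claudin 4 and an HRP secondary and detected by ECL. Band intensity was normalized to β-actin and expressed as fold over PBS control.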

Experiment [2] deals with IPEC-J2. The experiment is described as follows: Induction of porcine IPEC-J2 cells monolayer development assessed as increase in transepithelial electrical resistance at 20 uM after 6 days by voltammetric method. The class given is functional, cell-based. To be noted: Sus scrofa domesticus, time 6.0 day. An outline of the steps: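 IPEC-J2 cells were seeded at 5 × 10^5/insert (0.4 μm PET) and cultured until TEER exceeded 1 kΩ cm2 (day 7). Apical medium was then replaced with 20 μM compound or PBS and renewed at day 10, with basolateral medium changed in parallel. TEER was read with an EVOM2 chopstick electrode at days 10 and 13. Mann–Whitney test versus PBS.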

Experiment [3] relates to IPEC-J2. The experiment can be described thus: Induction of porcine IPEC-J2 cells monolayer development assessed as increase in transepithelial electrical resistance at 50 uM after 6 days by voltammetric method. The class given is functional, cell-based. Particulars: Sus scrofa domesticus, time 6.0 day.
Experiment [4] deals with Escherichia coli. The experiment can be described thus: Growth inhibition of Escherichia coli 0147:K89:K88 at 20 to 500 uM measured every 5 mins for 24 hrs by turbidometric analysis. In kind it is functional, organism-based. Particulars: dose 20-500 µM, time hrs <=24. An outline of the steps: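 Compound stocks were made in DMSO and filtered. The turbidimetric assay used double-strength BHI, 20–500 μM, E. coli at final 10^4 CFU/mL, and sealed anaerobic plates at 37 °C. OD690 was read every 5 min over 24 h.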

Experiment [5] relates to Escherichia coli. The experiment is described as follows: Growth inhibition of Escherichia coli DSM 2840 at 20 to 500 uM measured every 5 mins for 24 hrs by turbidometric analysis. The class given is functional, organism-based. To be noted: dose 20-500 µM, time hrs <=24. An outline of the steps: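 Strains were revived from cryostocks and passaged twice daily in BHI with shaking at 37 °C over 2 days. Double-strength BHI plus diluted test stock (compounds in DMSO, 0.22 μm filtered), inoculum at final 10^4 CFU/mL, film-sealed for anaerobic conditions, 37 °C in plate reader. OD690 was read every 5 min for 24 h; lag time came from the lag-exponential method. Three independent experiments were run, each in triplicate.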

Each structure is given as a SMILES string. Activity calls are given as the source filed them. No cut-off for these calls is given here.

3 compounds from ChEMBL document CHEMBL4673343, “Lythrum salicaria Ellagitannins Stimulate IPEC-J2 Cells Monolayer Formation and Inhibit Enteropathogenic Escherichia coli Growth and Adhesion” (J Nat Prod, 2020) can be followed below.

Consider `O=C(O[C@@H]1COC(=O)c2cc(O)c(O)c(O)c2-c2c(cc(O)c(O)c2O)C(=O)O[C@H]1[C@@H]1OC(=O)c2cc(O)c(O)c(O)c2-c2c(O)c(O)c(O)c3c2C(=O)O[C@H]1[C@H]3O)c1cc(O)c(O)c(O)c1Oc1cc2c(c(O)c1O)-c1c(cc(O)c(O)c1O)C(=O)OC[C@H]1OC(=O)c3cc(O)c(O)c(O)c3-c3c(O)c(O)c(O)c4c3C(=O)O[C@H]([C@H]3OC(=O)c5c-4c(O)c(O)c(O)c5[C@@H]3O)[C@@H]1OC2=O`, for which the outcome in experiment [1] and in experiment [2] was Active.

In the case of `O=c1oc2cc(O)ccc2c2cc(O)c(O)cc12`, the result in experiment [3] was inactive. Besides, the “growth inhibition (GI)” value in experiment [4] and in experiment [5] was “inactive” throughout.

Turning to `O=c1oc2cc(O)ccc2c2ccc(O)cc12`, in experiment [3], the result was inactive. Besides, the “growth inhibition (GI)” value in experiment [4] and in experiment [5] was “inactive” throughout.
